Screening results as filed in PubChem.
PAFAH1B3 FP inh = blocks human PAF acetylhydrolase 1B catalytic subunit 3; inhibition, % at 3.39 µM; 340,000 tested, 0.28% active; Q15102; recombinant PAFAH1B3, FP-rhodamine probe, fluorescence polarization;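 active = inhibition above the screen-wide average of all tested compounds plus 3 SD, cut at about 25% in these data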;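 note: 0% = enzyme with DMSO only and 100% = wells lacking PAFAH1B3 protein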
pPAFAH FP inh = pPAFAH (human) enzyme inhibition; Q13093; AID 463082; 330,000 tested, 1.5% active; inhibition, % at 3.39 µM; recombinant pPAFAH, FP-rhodamine probe fluorescence polarization;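 active = inhibition above the mean inhibition across the screen plus 3 SD, cut at about 25% in these data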;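 note: inhibitors block binding of the rhodamine activity-based probe so polarization drops; 0% = enzyme with DMSO and 100% = wells lacking pPAFAH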
Target sequence (Q13093 whole entry, looked up): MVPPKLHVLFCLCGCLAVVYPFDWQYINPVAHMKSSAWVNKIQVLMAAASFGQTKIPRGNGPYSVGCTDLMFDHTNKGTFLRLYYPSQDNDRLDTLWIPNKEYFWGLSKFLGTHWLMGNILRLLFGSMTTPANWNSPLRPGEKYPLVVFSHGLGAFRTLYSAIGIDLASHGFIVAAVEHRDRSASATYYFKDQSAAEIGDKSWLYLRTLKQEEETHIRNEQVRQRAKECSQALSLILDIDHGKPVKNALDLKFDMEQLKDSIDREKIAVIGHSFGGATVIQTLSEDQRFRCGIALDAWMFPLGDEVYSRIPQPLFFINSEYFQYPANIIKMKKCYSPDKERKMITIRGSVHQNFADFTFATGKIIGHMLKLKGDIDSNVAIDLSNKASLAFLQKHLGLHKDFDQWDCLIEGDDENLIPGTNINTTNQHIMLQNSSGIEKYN
PAFAH2 inh = inhibitors of human PAFAH2. Q99487. recombinant PAFAH2, FP-rhodamine activity probe, fluorescence polarization. inhibition, % at 3.39 µM. 340,000 tested, 0.99% active. AID 492956;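 active = inhibition above the mean over all tested compounds plus 3 SD, cut at about 30% in these data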;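 note: inhibitors block probe labeling of enzyme so polarization drops; 0% = enzyme with DMSO and 100% = wells lacking PAFAH2 protein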
RBBP9 inh = human RBBP9 hydrolase inhibition; recombinant RBBP9, FP-Rh probe fluorescence polarization; inhibition, % at 7.94 µM; 220,000 tested, 0.2% active; AID 1515;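 active = inhibition above the campaign mean of all tested compounds plus 3 SD, cut at about 14% in these data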;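 note: plate controls were DMSO wells with RBBP9 for no effect and wells lacking RBBP9 protein for full effect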
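Assay system: recombinant human RBBP9; Reagent: Serine-hydrolase probe FP-Rh, 375 nM pre-mixing; Doses: 7.94 µM single dose, 0.794% DMSO; Incubation: 30 min then 45 min, 25 °C; Detection: fluorescence polarization (mP), excitation 525 nm, emission 598 nm; Evaluation: percent inhibition from mP, scaled between DMSO and no-protein wells.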
PAFAH1B2 inh = blocks human PAF acetylhydrolase 1b catalytic subunit 2; AID 492953; recombinant PAFAH1B2, FP-rhodamine activity probe, fluorescence polarization; inhibition, % at 3.39 µM; 340,000 tested, 1.2% active;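 active = inhibition above the mean of all tested compounds plus 3 SD, cut at about 24% in these data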;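 note: 0% = enzyme with DMSO and 100% = wells lacking PAFAH1B2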
Target sequence (P68402 whole entry, looked up): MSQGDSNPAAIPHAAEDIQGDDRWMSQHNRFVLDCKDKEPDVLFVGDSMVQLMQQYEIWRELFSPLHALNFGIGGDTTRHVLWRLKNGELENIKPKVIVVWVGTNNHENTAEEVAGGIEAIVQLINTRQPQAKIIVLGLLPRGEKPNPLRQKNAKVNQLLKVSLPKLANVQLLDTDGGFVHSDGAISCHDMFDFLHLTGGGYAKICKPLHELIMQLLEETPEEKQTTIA
An asterisk follows results filed as active; . = not tested or not shown. Rows were chosen to be rich in hits. Some 2.7% of all compounds tested hit in one or more screens of this group.

SMILES | PAFAH1B3 FP inh | pPAFAH FP inh | PAFAH2 inh | RBBP9 inh | PAFAH1B2 inh
CCOc1ccc(N=C/C=C/c2ccccc2)c(O)c1 | 2 | 32* | 0 | -5 | 0
Cc1ccc(S(=O)(=O)CCC(=O)OCC(=O)N2CCN(S(=O)(=O)c3ccc(Cl)cc3)CC2)cc1 | 8 | 13 | -2 | . | 22
COc1ccc(OCC(=O)N2CCN(S(=O)(=O)c3ccc(Cl)cc3)CC2)cc1 | 4 | 7 | 10 | 5 | 7
CCOc1ccc(NS(=O)(=O)c2ccc(C(=O)N3CCCC3)cc2)cc1 | 4 | 25* | -5 | . | 1
Cn1c(=O)c2ncn(CC(=O)Nc3cccc(-c4nc5ccccc5s4)c3)c2n(C)c1=O | -2 | -6 | -5 | 2 | -5
COC(=O)c1cc(NCc2c(F)cccc2Cl)ccc1N1CCOCC1 | 6 | 30* | 3 | -4 | -2
O=C(Cn1c(=O)oc2ccccc21)NCCc1ccccc1Cl | -1 | -2 | -6 | -6 | -3
COc1ccc(CC(=O)OCC(=O)Nc2ccc(Br)cc2)cc1 | -11 | 17 | 16 | -5 | 0
CC1CCN(S(=O)(=O)c2ccc(NC(=O)CSc3nnnn3C)cc2)CC1 | 0 | 2 | -4 | -7 | 42*
CC(C)=CCC/C(C)=C/CNC(=O)C[C@H]1C[C@H](C(=O)N2CCOCC2)[C@@]2(C)c3[nH]c4cc(-c5ccco5)ccc4c3CCN2C1=O | 1 | 25* | 5 | . | 3
CC(=O)CCc1ccc(Oc2nc(-c3cccnc3)nc3ccccc23)cc1 | 3 | 25* | 3 | -4 | 2
COc1cc(/C(C)=N\NC(=O)CSc2nc3ccccc3n2C)ccc1O | 9 | 4 | 5 | -12 | 3
Cn1cccc1CC(=O)NNC(=S)Nc1ccc(Cl)cc1Cl | 4 | 26* | -7 | 5 | 9
CCn1c(SCC(=O)Nc2oc(-c3ccccc3)c(-c3ccccc3)c2C#N)nnc1-c1ccncc1 | 1 | 9 | 9 | -3 | 23
Cc1cc(C)c(OCC(=O)OCC(=O)NCC2CCCCC2)c(C)c1 | 3 | 31* | -6 | . | 4
COc1cc(/C=C/C(=O)OCC(=O)NCC2CCCCC2)ccc1O | 0 | 28* | 88* | . | 4
CC(c1ccccc1)N1C(=O)c2cccnc2C1=O (stereo unspecified) | 3 | 1 | -1 | . | 8
CCNC(=O)C12CCC(C)(c3nc4cc(C)c(C)cc4nc31)C2(C)C (stereo unspecified) | 4 | 3 | 3 | 3 | 4
CC(C)N1CC2=C(C1=O)C(c1ccc(O)cc1)NC(=O)N2C (stereo unspecified) | 9 | 2 | 1 | -1 | 9
O=C(NCc1ccncc1)C(=O)N/N=C/c1ccccn1 | 1 | 5 | -1 | -5 | 7
O=c1nc2sc3ccccc3n2c(=O)n1-c1ccc(Cl)cc1 | 1 | -6 | 4 | -7 | -5
CC(=O)N1CCC(C(=O)Nc2ccc(S(=O)(=O)N3CCCC(C)C3)cc2)CC1 (stereo unspecified) | 7 | . | -3 | . | 4
O=C(O)CN1C(=O)/C(=C2\C(=O)N(Cc3ccccc3Cl)c3ccccc32)SC1=S | 9 | 3 | 3 | . | 26*
CC(=O)c1ccc(NC(=O)CCc2nnc3ccc(N4CCCC4)nn23)cc1 | 3 | 2 | 10 | . | -1
O=C(CCc1c[nH]c2ccccc12)NC(Cc1ccccc1)C(=O)O (stereo unspecified) | 0 | -3 | 8 | . | 4
SMILES | PAFAH1B3 FP inh | pPAFAH FP inh | PAFAH2 inh | RBBP9 inh | PAFAH1B2 inh
CCN(C(=O)CSc1nc2cc(C(F)(F)F)ccc2n1Cc1ccccc1)C1CCS(=O)(=O)C1 (stereo unspecified) | 8 | 29* | 6 | -9 | -2
O=[N+]([O-])c1cccc(NC(=S)NCCc2ccccc2)c1 | -1 | -7 | -7 | -7 | 12
C=CCn1c(SCC#N)nc2c(c1=O)C(C)(C)Cc1ccccc1-2 | 2 | 5 | 0 | -5 | 25*
Cc1ccccc1NC(=O)CSc1nc(O)cc(=O)n1C | 10 | 3 | 4 | -4 | 4
CCOc1ncccc1C(=O)OCC(=O)Nc1ccc(-c2nc3ccc(C)cc3s2)cc1 | -3 | 25* | 18 | -13 | 0
[O-][n+]1cccc2c(Br)cc(Br)c(O)c21 | 21 | 34* | 13 | -7 | 4
O=C(O)c1ccccc1/C=N/NC(=O)c1cc(-c2ccco2)nc2ccccc12 | 15 | 32* | 19 | -6 | 1
CS(=O)(=O)N(CC(=O)NCCSc1ccc(Cl)cc1)c1ccc2c(c1)OCO2 | 2 | 0 | 8 | 5 | 25*
N#Cc1ccsc1NC(=O)CSc1nnnn1-c1ccc(O)cc1 | 3 | 26* | 1 | 1 | 1
O=C1NC[C@@H](c2ccccc2)OC(=O)[C@@H](Cc2ccc(F)cc2)C/C=C\C[C@@H]1CC(=O)N(CCO)Cc1ccccc1 | -3 | 26* | 11 | . | 64*
CCOc1ccccc1OCCCC(=O)N1CCN(S(=O)(=O)c2ccc(C)cc2C)CC1 | 3 | 5 | -2 | . | 3
Cc1cccc(N2CCN(C(=O)c3noc4c3COc3ccc(C)cc3-4)CC2C)c1 (stereo unspecified) | -4 | 2 | -3 | . | 3
Cc1ccccc1NC(=O)c1ccccn1 | 6 | 27* | -9 | -2 | 1
COc1cc(/C=N/NC(=O)c2ccc(COc3ccccc3Cl)o2)cc(Br)c1O | 13 | 32* | -1 | -8 | 3
O=CN/C=C/c1cc(O)ccc1O | 23 | 18 | 11 | 39* | 7
COc1cccc(C(=O)N2CCC(C(=O)NCc3ccc(C)cc3)CC2)c1 | 1 | -10 | 7 | . | 7
Cc1cc[n+](-c2[nH]c(=O)sc2/C=N/N=C(\[O-])CCn2c3ccccc3c3ccccc32)cc1 | . | 32* | . | -8 | .
Cc1cccc(Nc2nnc(SCC(O)=C(C#N)c3nc4ccccc4[nH]3)s2)c1 | 10 | . | 4 | . | 26*
O=c1c2ccccc2nc(N/N=C/c2c(O)ccc3ccccc23)n1O | 11 | 34* | 0 | -5 | 3
CCc1ccc([C@H]2C(C(=O)O)=C[C@@H](C(C)(C)C)N2S(=O)(=O)c2ccc(C)cc2)cc1 | -5 | 6 | -2 | . | 18
CCOC(=O)c1sc(=S)n(-c2ccc(OC)cc2)c1C | . | 11 | . | -3 | .
